Tests used:
L1210 = assay: Compound was evaluated for the clonogenic assay with murine leukemia L1210 cells; format: functional; settings: Mus musculus, read-out: ID50 (the source's name)
ATH-8 cell line [1] = assay: Compound was evaluated for the inhibition of replication and cytopathic effect of HIV-1 in ATH8 cells; format: functional, cell-based, Homo sapiens
Method in brief: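 ATH8 (CD4+) cells, 2 × 10⁵, were exposed to HIV-1 LAI (500 TCID50) for 45 min and then cultured with compound. Total viable cells were counted on day 7. Percent protection was calculated as viable cells (infected plus drug minus infected alone) divided by (uninfected minus infected alone) × 100. Cytotoxicity was 100 × (1 − viable cells with drug / viable cells alone).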

ATH-8 cell line [2] = assay: Compound was evaluated for the cytotoxicity in ATH8 cells; settings: Homo sapiens
[3] = Kinetic hydrolysis catalyzed by pig liver esterase at pH 7.4 and 37 degree C; format: ADME, Sus scrofa
Method in brief: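 Substrate at 2.2 × 10⁻³ M in 0.02 M Na₂HPO₄, pH 7.4, with pig liver esterase (200 units per 1 mL), stirred at 37 °C. Aliquots were taken at set times and analysed by reverse-phase C18 HPLC (water–CH₃CN gradient) to follow loss of substrate and give the half-life.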

[4] = Kinetic hydrolysis catalyzed by pig liver esterase at pH 1.2; format: ADME, Sus scrofa
[5] = Kinetic hydrolysis catalyzed by pig liver esterase at pH 9.8; format: ADME, Sus scrofa
L1210 (Mus musculus) = assay: Compound was evaluated for the inhibitory activity in a clonogenic assay with murine leukemia L1210 cells

half-life [3]	EC50 (ATH-8 cell line [1]; ath-8)	half-life [4]	half-life [5]	Compound	IC50 (L1210)	EC50 (ATH-8 cell line [1]; Homo sapiens, ATH-8)	IC50 (ATH-8 cell line [2])	ID50 (L1210 (Mus musculus))
–	–	–	–	Nc1ncnc2c1ncn2C=C=CCO	150000 nM	14000 nM	3000 nM	–
8.5 h	880 nM	24.4 h	2.52 h	COC(=O)C(C)NP(=O)(OCC=C=Cn1cnc2c(N)ncnc21)Oc1ccccc1 (stereo in doubt; 2a)	–	–	–	> 300000 nM
–	210 nM	–	–	COC(=O)C(C)NP(=O)(OCC=C=Cn1cnc2c(N)ncnc21)Oc1ccccc1 (stereo in doubt; 4a)	–	–	–	–
